From article PMC7359933 (Clinical and Translational Science, 2020)
Read-outs that look alike come from different tables or passages of the source. Marks after values point to notes of the source that are not given here.

Tests used:
healthy volunteers [1] = assay: Thorough QT/QTc study part 2: Holter ECG, Fridericia-corrected QT interval; type: in vivo, human
How it was run: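 Healthy subjects, randomized four-period crossover with 10-day washouts, fed: oral fostemsavir 1,200 mg q.d. or 2,400 mg b.i.d. for 7 days, placebo b.i.d., or single moxifloxacin 400 mg on day 7. Triplicate ECGs from 24-h Holter, read centrally. Baseline is the mean of day-1 predose readings; readings 0.5–22.25 h post-dose on day 7. Linear mixed model gives 90% CI; bound 10 msec; assay sensitivity >5 msec at 2–4 h.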

healthy volunteers [2] = tested on: healthy volunteers; set-up: species or system human; details: at observed mean TMR Cmax, healthy adults
healthy volunteers [3] = assay: Adverse events and discontinuations in thorough QT study part 2; type: in vivo, human
healthy volunteers [4] = assay: Thorough QT study part 1 sentinel cohort safety; type: in vivo, human; details: fostemsavir 2,400 mg b.i.d. for 7 days (n = 6)
healthy volunteers [5] = details: total daily fostemsavir dose of 20–2,400 mg ref 10; cited from earlier work
HIV‐1 = details: cited from earlier work
[6] = tested on: heavily treatment‐experienced subjects; details: treated for 96 weeks, BRIGHTE, fostemsavir 600 mg b.i.d. ref 23; cited from earlier work
[7] = TMR after FTR 600 mg b.i.d., N = 16, healthy adults ref 21; cited from earlier work
[8] = fostemsavir 1,200 mg q.d., at 6 hours postdose
[9] = fostemsavir 2,400 mg b.i.d., at 5 hours post‐AM dose

COc1cnc(-n2cnc(C)n2)c2c1c(C(=O)C(=O)N1CCN(C(=O)c3ccccc3)CC1)cn2COP(=O)(O)O [fostemsavir]
Mean change from baseline, msec ddQTcF (healthy volunteers [1]; FTR 1,200 mg q.d. (A), day 7, 0.5 hour): –7.44 msec
Mean change from baseline, msec ddQTcF (healthy volunteers [1]; FTR 1,200 mg q.d. (A), day 7, 1 hour): –7.25 msec
Mean change from baseline, msec ddQTcF (healthy volunteers [1]; FTR 1,200 mg q.d. (A), day 7, 2 hour): –6.78 msec
Mean change from baseline, msec ddQTcF (healthy volunteers [1]; FTR 1,200 mg q.d. (A), day 7, 3 hour): –7.54 msec
Mean change from baseline, msec ddQTcF (healthy volunteers [1]; FTR 1,200 mg q.d. (A), day 7, 4 hour): –3.37 msec
Mean change from baseline, msec ddQTcF (healthy volunteers [1]; FTR 1,200 mg q.d. (A), day 7, 5 hour): –0.49 msec
Mean change from baseline, msec ddQTcF (healthy volunteers [1]; FTR 1,200 mg q.d. (A), day 7, 6 hour): –4.52 msec
Mean change from baseline, msec ddQTcF (healthy volunteers [1]; FTR 1,200 mg q.d. (A), day 7, 8 hour): –6.87 msec
Mean change from baseline, msec ddQTcF (healthy volunteers [1]; FTR 1,200 mg q.d. (A), day 7, 10 hour): 0.76 ms
Mean change from baseline, msec ddQTcF (healthy volunteers [1]; FTR 1,200 mg q.d. (A), day 7, 11.5 hour): –5.31 msec
Mean change from baseline, msec ddQTcF (healthy volunteers [1]; FTR 1,200 mg q.d. (A), day 7, 14 hour): –7.05 msec
Mean change from baseline, msec ddQTcF (healthy volunteers [1]; FTR 1,200 mg q.d. (A), day 7, 15 hour): –3.84 msec
Mean change from baseline, msec ddQTcF (healthy volunteers [1]; FTR 1,200 mg q.d. (A), day 7, 16 hour): –1.48 msec
Mean change from baseline, msec ddQTcF (healthy volunteers [1]; FTR 1,200 mg q.d. (A), day 7, 22.25 hour): –3.18 msec
Mean difference vs. placebo (90% CI), msec ddQTcF (healthy volunteers [1]; FTR 1,200 mg q.d. (A–D), day 7, 0.5 hour): 0.10 (–1.98, 2.18) msec
Mean difference vs. placebo (90% CI), msec ddQTcF (healthy volunteers [1]; FTR 1,200 mg q.d. (A–D), day 7, 1 hour): 0.51 (–1.57, 2.58) msec
Mean difference vs. placebo (90% CI), msec ddQTcF (healthy volunteers [1]; FTR 1,200 mg q.d. (A–D), day 7, 2 hour): 3.84 (1.75, 5.93) msec
Mean difference vs. placebo (90% CI), msec ddQTcF (healthy volunteers [1]; FTR 1,200 mg q.d. (A–D), day 7, 3 hour): 2.49 (0.40, 4.57) msec
Mean difference vs. placebo (90% CI), msec ddQTcF (healthy volunteers [1]; FTR 1,200 mg q.d. (A–D), day 7, 4 hour): 3.66 (1.58, 5.75) msec
Mean difference vs. placebo (90% CI), msec ddQTcF (healthy volunteers [1]; FTR 1,200 mg q.d. (A–D), day 7, 5 hour): 4.18 (2.11, 6.26) msec
Mean difference vs. placebo (90% CI), msec ddQTcF (healthy volunteers [1]; FTR 1,200 mg q.d. (A–D), day 7, 6 hour): 4.27 (2.19, 6.34) msec
Mean difference vs. placebo (90% CI), msec ddQTcF (healthy volunteers [1]; FTR 1,200 mg q.d. (A–D), day 7, 10 hour): 3.94 (1.86, 6.01) msec
Mean difference vs. placebo (90% CI), msec ddQTcF (healthy volunteers [1]; FTR 1,200 mg q.d. (A–D), day 7, 11.5 hour): 1.61 (–0.48, 3.69) msec
Mean difference vs. placebo (90% CI), msec ddQTcF (healthy volunteers [1]; FTR 1,200 mg q.d. (A–D), day 7, 14 hour): –0.10 (–2.18, 1.972) msec
Mean difference vs. placebo (90% CI), msec ddQTcF (healthy volunteers [1]; FTR 1,200 mg q.d. (A–D), day 7, 15 hour): 0.30 (–1.78, 2.38) msec
Mean difference vs. placebo (90% CI), msec ddQTcF (healthy volunteers [1]; FTR 1,200 mg q.d. (A–D), day 7, 16 hour): 0.04 (–2.04, 2.12) msec
Mean difference vs. placebo (90% CI), msec ddQTcF (healthy volunteers [1]; FTR 1,200 mg q.d. (A–D), day 7, 22.25 hour): 0.29 (–1.79, 2.36) msec
Mean change from baseline, msec ddQTcF (healthy volunteers [1]; FTR 2,400 mg b.i.d. (B), day 7, 0.5 hour): –6.04 msec
Mean change from baseline, msec ddQTcF (healthy volunteers [1]; FTR 2,400 mg b.i.d. (B), day 7, 1 hour): –6.15 msec
Mean change from baseline, msec ddQTcF (healthy volunteers [1]; FTR 2,400 mg b.i.d. (B), day 7, 2 hour): –6.90 msec
Mean change from baseline, msec ddQTcF (healthy volunteers [1]; FTR 2,400 mg b.i.d. (B), day 7, 3 hour): –3.67 msec
Mean change from baseline, msec ddQTcF (healthy volunteers [1]; FTR 2,400 mg b.i.d. (B), day 7, 4 hour): 1.64 ms
Mean change from baseline, msec ddQTcF (healthy volunteers [1]; FTR 2,400 mg b.i.d. (B), day 7, 5 hour): 6.50 ms
Mean change from baseline, msec ddQTcF (healthy volunteers [1]; FTR 2,400 mg b.i.d. (B), day 7, 6 hour): 0.18 ms
Mean change from baseline, msec ddQTcF (healthy volunteers [1]; FTR 2,400 mg b.i.d. (B), day 7, 8 hour): –3.46 msec
Mean change from baseline, msec ddQTcF (healthy volunteers [1]; FTR 2,400 mg b.i.d. (B), day 7, 10 hour): 1.51 ms
Mean change from baseline, msec ddQTcF (healthy volunteers [1]; FTR 2,400 mg b.i.d. (B), day 7, 11.5 hour): –3.88 msec
Mean change from baseline, msec ddQTcF (healthy volunteers [1]; FTR 2,400 mg b.i.d. (B), day 7, 14 hour): –1.65 msec
Mean change from baseline, msec ddQTcF (healthy volunteers [1]; FTR 2,400 mg b.i.d. (B), day 7, 15 hour): 4.45 ms
Mean change from baseline, msec ddQTcF (healthy volunteers [1]; FTR 2,400 mg b.i.d. (B), day 7, 16 hour): 8.59 ms
Mean change from baseline, msec ddQTcF (healthy volunteers [1]; FTR 2,400 mg b.i.d. (B), day 7, 22.25 hour): 0.16 ms
Mean difference vs. placebo (90% CI), msec ddQTcF (healthy volunteers [1]; FTR 2,400 mg b.i.d. (B–D), day 7, 0.5 hour): 1.50 (–0.63, 3.62) msec
Mean difference vs. placebo (90% CI), msec ddQTcF (healthy volunteers [1]; FTR 2,400 mg b.i.d. (B–D), day 7, 1 hour): 1.61 (–0.51, 3.73) msec
Mean difference vs. placebo (90% CI), msec ddQTcF (healthy volunteers [1]; FTR 2,400 mg b.i.d. (B–D), day 7, 2 hour): 3.72 (1.60, 5.84) msec
Mean difference vs. placebo (90% CI), msec ddQTcF (healthy volunteers [1]; FTR 2,400 mg b.i.d. (B–D), day 7, 3 hour): 6.36 (4.23, 8.48) msec
Mean difference vs. placebo (90% CI), msec ddQTcF (healthy volunteers [1]; FTR 2,400 mg b.i.d. (B–D), day 7, 4 hour): 8.67 (6.55, 10.79) msec
Mean difference vs. placebo (90% CI), msec ddQTcF (healthy volunteers [1]; FTR 2,400 mg b.i.d. (B–D), day 7, 5 hour): 11.18 (9.05, 13.30) msec
Mean difference vs. placebo (90% CI), msec ddQTcF (healthy volunteers [1]; FTR 2,400 mg b.i.d. (B–D), day 7, 6 hour): 8.96 (6.84, 11.10) msec
Mean difference vs. placebo (90% CI), msec ddQTcF (healthy volunteers [1]; FTR 2,400 mg b.i.d. (B–D), day 7, 8 hour): 5.33 (3.21, 7.46) msec
Mean difference vs. placebo (90% CI), msec ddQTcF (healthy volunteers [1]; FTR 2,400 mg b.i.d. (B–D), day 7, 10 hour): 4.69 (2.57, 6.81) msec
Mean difference vs. placebo (90% CI), msec ddQTcF (healthy volunteers [1]; FTR 2,400 mg b.i.d. (B–D), day 7, 11.5 hour): 3.04 (0.92, 5.17) msec
Mean difference vs. placebo (90% CI), msec ddQTcF (healthy volunteers [1]; FTR 2,400 mg b.i.d. (B–D), day 7, 14 hour): 5.30 (3.18, 7.43) msec
Mean difference vs. placebo (90% CI), msec ddQTcF (healthy volunteers [1]; FTR 2,400 mg b.i.d. (B–D), day 7, 15 hour): 8.60 (6.47, 10.73) msec
Mean difference vs. placebo (90% CI), msec ddQTcF (healthy volunteers [1]; FTR 2,400 mg b.i.d. (B–D), day 7, 16 hour): 10.10 (7.98, 12.23) msec
Mean difference vs. placebo (90% CI), msec ddQTcF (healthy volunteers [1]; FTR 2,400 mg b.i.d. (B–D), day 7, 22.25 hour): 3.63 (1.51, 5.75) msec
change from placebo in baseline‐adjusted Fridericia‐corrected QTc (ddQTcF) (healthy volunteers [1]; Fostemsavir 1,200 mg b.i.d.): did not result in a clinically meaningful change
effect on heart rate, QRS or PR intervals, or waveform morphology (healthy volunteers [1]; fostemsavir 1,200 mg q.d. and 2,400 mg b.i.d.): did not have a clinically meaningful effect
upper bound of the 90% CI around ddQTcF (healthy volunteers [1]; fostemsavir 1,200 mg q.d., all time points): below 10 msec
ddQTcF upper bound of two‐sided 90% CI at maximum (healthy volunteers [1]; [8]): 6.3 ms
maximum time‐matched ddQTcF (healthy volunteers [1]; [8]): 4.3 ms
subjects with maximum QTcF between 450 and 480 msec (healthy volunteers [1]; fostemsavir 2,400 mg b.i.d.): Three
subjects with maximum change in QTcF between 30 and 60 msec (healthy volunteers [1]; fostemsavir 2,400 mg b.i.d.): Four
ddQTcF upper bound of two‐sided 90% CI at maximum (healthy volunteers [1]; [9]): 13.3 ms
maximum time‐matched ddQTcF (healthy volunteers [1]; [9]): 11.2 ms
ddQTcF upper bound of two‐sided 90% CI at maximum (healthy volunteers [1]; fostemsavir 2,400 mg b.i.d., at 5 hours post‐AM dose, listed as FTR): 13.3 (at 5 hour) msec
ddQTcF upper 90% CI boundary, model‐predicted (healthy volunteers [2]; FTR 600 mg b.i.d. + cobicistat 150 mg q.d.): ≤ 5.0 ms
ddQTcF upper 90% CI boundary, model‐predicted (healthy volunteers [2]; FTR 600 mg b.i.d. + cobicistat 150 mg q.d., listed as FTR): 5.0 ^a msec
ddQTcF upper 90% CI boundary, model‐predicted (healthy volunteers [2]; FTR 600 mg b.i.d.): ≤ 3.2 ms
ddQTcF upper 90% CI boundary, model‐predicted (healthy volunteers [2]; FTR 600 mg b.i.d., listed as FTR): 3.2 ^a msec
AE rate (healthy volunteers [3]; fostemsavir 1,200 mg q.d.): 53%
headache (healthy volunteers [3]; fostemsavir 1,200 mg q.d.): 16%
AE rate (healthy volunteers [3]; fostemsavir 2,400 mg b.i.d.): 56%
headache (healthy volunteers [3]; fostemsavir 2,400 mg b.i.d.): 35%
subjects discontinued for AEs (healthy volunteers [3]; fostemsavir 2,400 mg b.i.d. (vomiting, elevated aminotransferases, rash, headache/anxiety/dyspnea/pharyngeal edema)): five
safety data (healthy volunteers [4]): all AEs (primarily dizziness and headache) were mild and there were no relevant cardiac signals
cardiovascular abnormalities (healthy volunteers [5]): no clinically relevant cardiovascular abnormalities were observed
activity with regard to HIV‐1 tropism (HIV‐1): active regardless of HIV‐1 tropism
in vitro cross‐resistance to other antiretroviral drug classes (HIV‐1): no in vitro cross‐resistance
subjects discontinued due to QT prolongation (> 450 msec) [6]: Less than 2%
subjects discontinued due to QT prolongation (> 450 msec), number/total [6]: 7/371
Mean Cmax [7]: 2,096 ^b ng/mL
